55 compounds from ChEMBL document CHEMBL4038306, “Development of an Aryloxazole Class of Hepatitis C Virus Inhibitors Targeting the Entry Stage of the Viral Replication Cycle” (J Med Chem, 2017) can be followed below.

Converted amounts (≈) assume the structure as drawn.

The nature of series [1]: Kinetic solubility of the compound in pH 7.4 phosphate buffer. The note with it: read-out: Kinetic_solubility. The series is classed as physicochemical.
Series [2] is described as follows: Permeability of the compound by PAMPA. The settings on record: for Papp: read-out: permeability. The series is classed as physicochemical. The gist of the method: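 Passive diffusion measured by stirred double-sink PAMPA; permeability expressed in 10⁻⁶ cm/s.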

Regarding `Cc1ccccc1-c1nc(CN2CCC(C(=O)NCCCN3CCOCC3)CC2)c(C)o1`, the solubility kinetic in series [1] was greater than 65 µg/mL. The Papp in series [2] was determined as 432 ×10⁻⁶ cm/s.

`Cc1ccccc1-c1nc(CN2CCC(C(=O)NCCCN3CCCCC3)CC2)c(C)o1`: the solubility kinetic in series [1] is greater than 65 µg/mL. For the same compound, the Papp in series [2] was found to be 34.5 ×10⁻⁶ cm/s.

On to `Cc1cc(-c2nc(CN3CCC(C(=O)NCCCN4C[C@H](C)C[C@H](C)C4)CC3)co2)ccc1F`, for which the solubility kinetic in series [1] was greater than 70 µg/mL. Also, the Papp in series [2] was determined as 215 ×10⁻⁶ cm/s.

As for `Cc1ccccc1-c1nc(CN2CCC(C(=O)NCCCN3CCC(C)CC3)CC2)c(C)o1`, the solubility kinetic in series [1] was greater than 67 µg/mL. Also, in series [2], the Papp turned out to be 425 ×10⁻⁶ cm/s.

For `Cc1ccccc1-c1nc(CN2CCC(C(=O)N3CCN(CCN(C)C)CC3)CC2)c(C)o1`, in series [1], the solubility kinetic is greater than 67 µg/mL. Besides, the Papp in series [2] came to 14 ×10⁻⁶ cm/s.

On to `Cc1oc(-c2c(Br)cccc2Br)nc1CN1CCC(C(=O)NCCCN2C[C@H](C)C[C@H](C)C2)CC1`, for which the solubility kinetic in series [1] came out at 62.4 µg/mL (≈ 102 µM). In addition, the Papp in series [2] was less than 1 ×10⁻⁶ cm/s.

In the case of `COc1cccc(Br)c1-c1nc(CN2CCC(C(=O)NCCCN3C[C@H](C)C[C@H](C)C3)CC2)c(C)o1`, the solubility kinetic in series [1] is greater than 83 µg/mL. For the same compound, the Papp in series [2] stood at 245 ×10⁻⁶ cm/s.

In the case of `COc1cccc(F)c1-c1nc(CN2CCC(C(=O)NCCCN3C[C@H](C)C[C@H](C)C3)CC2)c(C)o1`, in series [1], the solubility kinetic is greater than 74 µg/mL.

Regarding `Cc1cccc(F)c1-c1nc(CN2CCC(C(=O)NCCCN3C[C@H](C)C[C@H](C)C3)CC2)c(C)o1`, the solubility kinetic in series [1] is greater than 72 µg/mL. In addition, the Papp in series [2] was 234 ×10⁻⁶ cm/s.

On to `Cc1cccc(Cl)c1-c1nc(CN2CCC(C(=O)NCCCN3C[C@H](C)C[C@H](C)C3)CC2)c(C)o1`, for which the solubility kinetic in series [1] was greater than 74 µg/mL. The Papp in series [2] was determined as 196 ×10⁻⁶ cm/s.

Consider `Cc1ccccc1-c1nc(CN2CCC(C(=O)NCCCN3CC4CCCC(C4)C3)CC2)c(C)o1`, for which the solubility kinetic in series [1] is greater than 71 µg/mL. The Papp in series [2] came to 331 ×10⁻⁶ cm/s.

On to `Cc1oc(-c2c3ccccc3cc3ccccc23)nc1CN1CCC(C(=O)NCCCN2C[C@H](C)C[C@H](C)C2)CC1`, for which the solubility kinetic in series [1] was 62.1 µg/mL (≈ 112 µM).

For `Cc1ccccc1-c1nc(CN2CCC(C(=O)NCCCN3[C@H](C)CCC[C@@H]3C)CC2)c(C)o1`, in series [1], the solubility kinetic is greater than 69 µg/mL. Further, the Papp in series [2] is 55.4 ×10⁻⁶ cm/s.

In the case of `COc1cccc(OC)c1-c1nc(CN2CCC(C(=O)NCCCN3C[C@H](C)C[C@H](C)C3)CC2)c(C)o1`, the solubility kinetic in series [1] is greater than 76 µg/mL.

Consider `CCc1ccccc1-c1nc(CN2CCC(C(=O)NCCCN3C[C@H](C)C[C@H](C)C3)CC2)c(C)o1`, for which the solubility kinetic in series [1] is 55.9 µg/mL (≈ 116 µM). Further, the Papp in series [2] turned out to be 106 ×10⁻⁶ cm/s.

Take `Cc1cc(C)cc(-c2nc(CN3CCC(C(=O)NCCCN4C[C@H](C)C[C@H](C)C4)CC3)c(C)o2)c1`: the solubility kinetic in series [1] was greater than 71 µg/mL. In addition, the Papp in series [2] stood at 864 ×10⁻⁶ cm/s.

As for `Cc1ccccc1-c1nc(CN2CCC(C(=O)NCCCN3CC(C)(C)CC(C)(C)C3)CC2)c(C)o1`, the Papp in series [2] is greater than 1400 ×10⁻⁶ cm/s.

`CC[C@@H]1C[C@H](CC)CN(CCCNC(=O)C2CCN(Cc3nc(-c4c(F)cccc4F)oc3C)CC2)C1`: the Papp in series [2] came to 130 ×10⁻⁶ cm/s.

As to `COc1cccc(Cl)c1-c1nc(CN2CCC(C(=O)NCCCN3C[C@H](C)C[C@H](C)C3)CC2)c(C)o1`, the solubility kinetic in series [1] was greater than 76 µg/mL. In addition, the Papp in series [2] worked out at 51 ×10⁻⁶ cm/s.

Turning to `Cc1ccc(-c2nc(CN3CCC(C(=O)NCCCN4C[C@H](C)C[C@H](C)C4)CC3)c(C)o2)cc1C`, in series [1], the solubility kinetic is greater than 71 µg/mL. Further, in series [2], the Papp came to 219 ×10⁻⁶ cm/s.

Turning to `Cc1oc(-c2ccccc2Cl)nc1CN1CCC(C(=O)NCCCN2C[C@H](C)C[C@H](C)C2)CC1`, the solubility kinetic in series [1] was greater than 72 µg/mL. Also, the Papp in series [2] came to 352 ×10⁻⁶ cm/s.

Turning to `Cc1ccccc1-c1nc(CN2CCC(C(=O)NCCCCN3C[C@H](C)C[C@H](C)C3)CC2)c(C)o1`, the solubility kinetic in series [1] was greater than 71 µg/mL. In addition, the Papp in series [2] is 288 ×10⁻⁶ cm/s.

In the case of `Cc1cccc(Cl)c1-c1nc(CN2CCC(C(=O)NCCCN3CCC(C)(C)CC3)CC2)c(C)o1`, the solubility kinetic in series [1] is greater than 74 µg/mL.

With `CCN(CC)CCCCNC(=O)C1CCN(Cc2nc(-c3ccc(OC)c(OC)c3)oc2C)CC1`, the solubility kinetic in series [1] is greater than 72 µg/mL. Also, the Papp in series [2] is 10.4 ×10⁻⁶ cm/s.

On to `Cc1cccc(-c2nc(CN3CCC(C(=O)NCCCN4C[C@H](C)C[C@H](C)C4)CC3)c(C)o2)c1`, for which the solubility kinetic in series [1] was greater than 69 µg/mL. Also, in series [2], the Papp worked out at 279 ×10⁻⁶ cm/s.

As to `Cc1ccccc1-c1nc(CN2CCC(C(=O)NCCCN3C[C@H](C)C[C@H](C)C3)CC2)c(C)s1`, in series [1], the solubility kinetic is greater than 71 µg/mL.

For the compound `Cc1ccccc1-c1nc(CN2CCC(C(=O)NCCCN3CCC(C)(C)CC3)CC2)c(C)o1`, the solubility kinetic in series [1] was greater than 69 µg/mL. Moreover, the Papp in series [2] was determined as 241 ×10⁻⁶ cm/s.

In the case of `COc1cccc(C)c1-c1nc(CN2CCC(C(=O)NCCCN3C[C@H](C)C[C@H](C)C3)CC2)c(C)o1`, the solubility kinetic in series [1] is greater than 73 µg/mL. The Papp in series [2] worked out at 198 ×10⁻⁶ cm/s.

With `Cc1oc(-c2c(C)c(C)c(C)c(C)c2C)nc1CN1CCC(C(=O)NCCCN2C[C@H](C)C[C@H](C)C2)CC1`, the Papp in series [2] was 455 ×10⁻⁶ cm/s.

On to `Cc1ccccc1-c1nc(CN2CCC(C(=O)N3CCN(C4CCN(C)CC4)CC3)CC2)c(C)o1`, for which the solubility kinetic in series [1] is greater than 71 µg/mL. In addition, in series [2], the Papp was less than 3.2 ×10⁻⁶ cm/s.

For `Cc1oc(-c2c(Cl)cccc2Br)nc1CN1CCC(C(=O)NCCCN2C[C@H](C)C[C@H](C)C2)CC1`, the solubility kinetic in series [1] was greater than 83 µg/mL.

As for `Cc1ccc2ccccc2c1-c1nc(CN2CCC(C(=O)NCCCN3C[C@H](C)C[C@H](C)C3)CC2)c(C)o1`, the solubility kinetic in series [1] was greater than 76 µg/mL. For the same compound, in series [2], the Papp was 547 ×10⁻⁶ cm/s.

As for `COc1ccc(-c2nc(CN3CCC(C(=O)NCCCN4C[C@H](C)C[C@H](C)C4)CC3)c(C)o2)cc1OC`, in series [1], the solubility kinetic is greater than 76 µg/mL. For the same compound, the Papp in series [2] is 81.9 ×10⁻⁶ cm/s.

`Cc1cccc(C)c1-c1nc(CN2CCC(C(=O)NCCCN3C[C@H](C)C[C@H](C)C3)CC2)c(C)o1`: in series [1], the solubility kinetic was 55.9 µg/mL (≈ 116 µM). For the same compound, the Papp in series [2] came out at 254 ×10⁻⁶ cm/s.

In the case of `Cc1oc(-c2c(Cl)cccc2Cl)nc1CN1CCC(C(=O)NCCCN2C[C@H](C)C[C@H](C)C2)CC1`, the solubility kinetic in series [1] is greater than 77 µg/mL.

Consider `Cc1oc(-c2c(Cl)cccc2C(F)(F)F)nc1CN1CCC(C(=O)NCCCN2C[C@H](C)C[C@H](C)C2)CC1`, for which the solubility kinetic in series [1] came to 65.1 µg/mL (≈ 117 µM).

The compound `CC[C@@H]1C[C@H](CC)CN(CCCNC(=O)C2CCN(Cc3nc(-c4ccccc4C)oc3C)CC2)C1` yielded a permeability in series [2] of 1267 ×10⁻⁶ cm/s.

Turning to `Cc1ccc(C)c(-c2nc(CN3CCC(C(=O)NCCCN4C[C@H](C)C[C@H](C)C4)CC3)c(C)o2)c1`, the solubility kinetic in series [1] amounted to 56.1 µg/mL (≈ 117 µM).

On to `CCCN(CCC)CCNC(=O)C1CCN(Cc2nc(-c3ccccc3C)oc2C)CC1`, for which the solubility kinetic in series [1] is greater than 65 µg/mL. Besides, the Papp in series [2] was determined as 913 ×10⁻⁶ cm/s.

For the compound `Cc1ccc(-c2nc(CN3CCC(C(=O)NCCCN4C[C@H](C)C[C@H](C)C4)CC3)c(C)o2)c(C)c1`, in series [1], the solubility kinetic is greater than 71 µg/mL. Further, the Papp in series [2] turned out to be 353 ×10⁻⁶ cm/s.

For `Cc1oc(-c2ccc(Cl)cc2)nc1CN1CCC(C(=O)NCCCN2C[C@H](C)C[C@H](C)C2)CC1`, the solubility kinetic in series [1] was greater than 72 µg/mL. In addition, the Papp in series [2] is greater than 635 ×10⁻⁶ cm/s.

Take `Cc1cccc(Cl)c1-c1nc(CN2CCC(C(=O)NCCCN3CCC(C(C)C)CC3)CC2)c(C)o1`: the solubility kinetic in series [1] is greater than 76 µg/mL.

Turning to `Cc1oc(-c2cccc3ccccc23)nc1CN1CCC(C(=O)NCCCN2C[C@H](C)C[C@H](C)C2)CC1`, in series [1], the solubility kinetic was greater than 74 µg/mL.

Turning to `Cc1ccccc1-c1nc(CN2CCC(C(=O)NCCCN3CCC(C(C)C)CC3)CC2)c(C)o1`, the solubility kinetic in series [1] is greater than 71 µg/mL. Also, the Papp in series [2] amounted to 396 ×10⁻⁶ cm/s.

Take `Cc1ccc(-c2nc(CN3CCC(C(=O)NCCCN4C[C@H](C)C[C@H](C)C4)CC3)c(C)o2)cc1`: the solubility kinetic in series [1] was greater than 69 µg/mL. For the same compound, the Papp in series [2] came out at 274 ×10⁻⁶ cm/s.

`Cc1oc(-c2c(F)cccc2F)nc1CN1CCC(C(=O)NCCCN2C[C@H](C)C[C@H](C)C2)CC1`: the solubility kinetic in series [1] is greater than 72 µg/mL. Also, the Papp in series [2] was 82.4 ×10⁻⁶ cm/s.

As for `Cc1oc(-c2cccc(Cl)c2)nc1CN1CCC(C(=O)NCCCN2C[C@H](C)C[C@H](C)C2)CC1`, the solubility kinetic in series [1] was greater than 72 µg/mL. The Papp in series [2] stood at 615 ×10⁻⁶ cm/s.

For the compound `Cc1ccccc1-c1nc(CN2CCC(C(=O)NCCCN3C[C@H](C)C[C@H](C)C3)CC2)c(C)o1`, the solubility kinetic in series [1] was determined as 53.9 µg/mL (≈ 115 µM). The Papp in series [2] came out at 489 ×10⁻⁶ cm/s.

With `Cc1ccccc1-c1nc(CN2CCC(C(=O)NCCN3C[C@H](C)C[C@H](C)C3)CC2)c(C)o1`, in series [1], the solubility kinetic was greater than 67 µg/mL. For the same compound, in series [2], the Papp stood at 712 ×10⁻⁶ cm/s.

`Cc1cc(-c2nc(CN3CCC(C(=O)NCCCN4CCC(C(C)C)CC4)CC3)co2)ccc1F`: the solubility kinetic in series [1] was greater than 72 µg/mL. Also, the Papp in series [2] stood at 276 ×10⁻⁶ cm/s.

With `Cc1ccccc1-c1nc(CN2CCC(C(=O)NCCCN3CCCC(C)C3)CC2)c(C)o1` (racemic), the solubility kinetic in series [1] was greater than 67 µg/mL.

In the case of `Cc1ccccc1-c1nc(CN2CCC(C(=O)NCCCN3CCCC(CC(C)C)C3)CC2)c(C)o1` (racemic), the solubility kinetic in series [1] was found to be 54.9 µg/mL (≈ 111 µM). Also, in series [2], the Papp worked out at 3 ×10⁻⁶ cm/s.

Regarding `Cc1ccccc1-c1nc(CN2CCC(C(=O)NCCCN3C[C@H](C)C[C@@H](C)C3)CC2)c(C)o1` (racemic), in series [1], the solubility kinetic was greater than 69 µg/mL. For the same compound, the Papp in series [2] was found to be 554 ×10⁻⁶ cm/s.

Take `Cc1ccccc1-c1nc(CN2CCC(C(=O)NCCCN3CCCC(C(C)C)C3)CC2)c(C)o1` (racemic): in series [1], the solubility kinetic was greater than 71 µg/mL.

For `Cc1cccc(Cl)c1-c1nc(CN2CCC(C(=O)NCCCN3CCCC(C)C3)CC2)c(C)o1` (racemic), the solubility kinetic in series [1] came out at 52.6 µg/mL (≈ 108 µM). The Papp in series [2] is 651 ×10⁻⁶ cm/s.
